Published values collected from several papers.
Each line is one published result; the experiments were not run side by side.
JAK3: Tyrosine-protein kinase JAK3 (JAK3, Homo sapiens, UniProt P52333)
JAK3 JH1: Tyrosine-protein kinase JAK3, JH1 (JAK3, Homo sapiens, UniProt P52333)

Compound	target	effect on	mode	technique	concentration	quantity	result
COc1ncccc1-c1cnn2ccc(N3CCN(C(=O)OC(C)C)CC3)nc12	JAK3	binding	–	competition with immobilised ligand	1 µM	remaining binding	71%
C#Cc1n[nH]c2c(-c3cn([C@@H](C)c4ccccc4)c(=O)[nH]c3=O)cc(F)cc12	JAK3	enzyme activity	inhibitor	–	0.1 µM	inhibition	-12.1%
O=c1[nH]c2ccccc2n1C1CCN(Cc2ccc(-c3[nH]c4cc5ncnc5cc4nc3-c3ccccc3)cc2)CC1	JAK3	cell-free assay	–	–	0.5 µM	remaining signal	100%
C#Cc1n[nH]c2c(-c3cn(C(C)c4ccccn4)c(=O)[nH]c3=O)cc(F)cc12 (stereo not shown)	JAK3	enzyme activity	inhibitor	–	1 µM	inhibition	-4.9%
Cn1cc(-c2cc(F)cc(N3CCn4c(cc5c4CCCC5)C3=O)c2CO)cc(Nc2ccc(N3CCN(C4COC4)CC3)cn2)c1=O	JAK3	enzyme activity	inhibitor	–	0.1 µM	inhibition	2%
Cn1cncc1[C@@](O)(COc1ccc(C#N)cc1-c1ccc(OC(F)(F)F)cc1)c1ccc(C#N)cc1	JAK3 JH1	cell-free assay	–	competition with immobilised ligand	1 µM	remaining binding	100%
Nc1ncc(-c2nc(N3CCOCC3)nc(N3CCOCC3)n2)c(C(F)F)n1	JAK3 JH1	binding	–	competition with immobilised ligand	10 µM	remaining binding	46%
Cc1nn(C)cc1-c1nc2c(N3CCN(Cc4ccc(Cl)cc4)CC3)c(Cl)cnc2[nH]1	JAK3 JH1	binding	–	competition with immobilised ligand	1 µM	remaining binding	0.85%
Cn1cc(-c2cccc(N3CCc4c(sc5c4CC(C)(C)C5)C3=O)c2CO)cc(Nc2ccncn2)c1=O	JAK3	enzyme activity	inhibitor	–	1 µM	inhibition	-4%
CC(C)(C)c1cc(C=C(C#N)C#N)cc(Br)c1O	JAK3	enzyme activity	inhibitor	–	0.5 µM	remaining activity	110%
